CHT PAM: CHT positive allosteric modulators, primary screen, cell-based, membrane potential dye, choline EC20 | 310,000 tested, 0.49% active | CHT-expressing cells; active compounds read high; LV-AA mutant CHT in HEK293 cells | B-score at 10 µM;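 active means initial fluorescence not abnormally high and integrated response B-score, plate-corrected, over 3 SD above library mean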
T cell modulator: modulators of CD8 T cell-vesicle binding, primary screen, mouse 2C CD8+ T cells, flow cytometry | 2C CD8+ T cell-vesicle binding; active compounds read low | response (vesicle binding), % at 7 µM | 330,000 tested, 0.068% active;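 active means response, share of CD8 T cells binding vesicles, and their 90th percentile fluorescence all below set limits, cut at about 80% in these data, passing the limit was not always enough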;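 further: values below 100% mean blocked vesicle binding to the CD8+ T cells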
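Test system: purified 2C TCR transgenic mouse naive CD8+ T cells. Probe or stimulus: QL9-peptide-loaded Drosophila micro-vesicles bearing Ld, ICAM-1 and B7-1. Incubation: binding step 1.5 h, 37 °C, antibody labelling 20 min, ice. Measured by: flow cytometry of vesicle-bound cells.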
CHT inh: inhibitors of human choline transporter CHT; High affinity choline transporter 1 (Homo sapiens), Q9GZV3; CHT-expressing cells, membrane potential dye, choline response; active compounds read low; B-score at 10 µM; 310,000 tested, 0.86% active;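 active means B-score over 3 SD under the library average, and starting fluorescence ratio not unusually high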;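 further: choline stimulus applied at its EC90 after an EC20 pre-addition; B-score computed on integrated fluorescence ratio after choline addition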
VLA-4 inh: inhibition in human VLA-4 binding assay, primary screen, VLA-4 allosteric modulator project, MLPCN library, flow cytometry, VLA-4 expressing cells | Integrin alpha-4 (Homo sapiens), P13612 | 330,000 tested, 0.2% active | ligand binding flow cytometry | inhibition, % (about 7 µM as worked out from the volumes in the protocol) | AID 2557, 2010; in the data active means inhibition above about 50%
Target sequence (P13612 whole entry, looked up): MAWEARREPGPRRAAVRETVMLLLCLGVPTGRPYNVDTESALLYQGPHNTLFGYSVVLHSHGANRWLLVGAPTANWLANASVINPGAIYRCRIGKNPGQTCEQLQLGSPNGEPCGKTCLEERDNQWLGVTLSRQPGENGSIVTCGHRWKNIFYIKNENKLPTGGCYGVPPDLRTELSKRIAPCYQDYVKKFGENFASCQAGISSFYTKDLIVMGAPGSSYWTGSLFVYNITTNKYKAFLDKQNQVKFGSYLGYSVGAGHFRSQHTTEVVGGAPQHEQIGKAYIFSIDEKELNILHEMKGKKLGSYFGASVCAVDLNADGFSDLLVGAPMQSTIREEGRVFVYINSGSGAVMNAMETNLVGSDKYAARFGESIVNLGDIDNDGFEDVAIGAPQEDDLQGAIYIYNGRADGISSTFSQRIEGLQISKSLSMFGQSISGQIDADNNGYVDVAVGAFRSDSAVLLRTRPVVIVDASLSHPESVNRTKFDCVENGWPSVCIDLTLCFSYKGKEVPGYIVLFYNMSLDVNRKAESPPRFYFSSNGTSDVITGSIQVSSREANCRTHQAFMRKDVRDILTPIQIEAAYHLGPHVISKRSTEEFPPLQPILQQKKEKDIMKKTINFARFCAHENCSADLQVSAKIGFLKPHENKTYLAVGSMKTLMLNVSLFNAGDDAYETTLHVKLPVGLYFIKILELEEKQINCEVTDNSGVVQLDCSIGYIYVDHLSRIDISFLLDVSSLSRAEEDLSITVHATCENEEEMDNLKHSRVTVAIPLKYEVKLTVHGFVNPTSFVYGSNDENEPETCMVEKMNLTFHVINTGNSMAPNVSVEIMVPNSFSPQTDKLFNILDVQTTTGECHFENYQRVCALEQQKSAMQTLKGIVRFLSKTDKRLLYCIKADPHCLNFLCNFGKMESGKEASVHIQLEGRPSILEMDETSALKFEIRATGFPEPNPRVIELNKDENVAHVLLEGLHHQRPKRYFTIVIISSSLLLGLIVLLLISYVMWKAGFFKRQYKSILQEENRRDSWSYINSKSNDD
CHT inh conf: CHT inhibitors, confirmation, cell-based, membrane potential dye, duplicate; shares compounds with CHT inh; CHT-expressing cells, choline membrane potential dye; LV-to-AA substituted CHT, HEK293 cells; CHT activity remaining % of control (active compounds read low), % at 10 µM; 2,400 tested, 70% active;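 active means choline transporter activity left, mean of duplicates at 10 µM, below buffer-only control mean minus 3 SD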;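 further: depolarization triggered by choline at its EC90 following an EC20 pre-addition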
HEK293 CHT ctr: membrane potential effects in parental HEK293, counter-screen for CHT inhibitor project, cell-based, membrane potential dye | shares compounds with CHT inh | choline response; active = decrease or increase beyond buffer ±3SD | membrane potential ratio readout (active if shifted either direction beyond buffer ±3SD; no single direction) at 10 µM | 2,400 tested, 4% active;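 further: parental cells lack the transporter so any hit is non-specific; ratio is peak minus trough fluorescence over baseline after EC90 choline challenge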
Hits are given with their value; . = inactive; / = no result given. This is a sample that favours compounds with a hit; in the whole collection about 1.5% have one here.

SMILES | CHT PAM | T cell modulator | CHT inh | VLA-4 inh | CHT inh conf | HEK293 CHT ctr
CC(C)(C)C(=O)N1CCN(c2ccc(NC(=O)c3ccc4c(c3)OCCO4)cc2)CC1 | . | . | -5.38 | . | 65.8% | .
COc1ccc(-c2cc(C(F)(F)F)c(C#N)c(SCC(=O)O)n2)cc1OC | . | . | . | . | / | /
CSc1ccc(S(=O)(=O)N2CCC(C(=O)NCC3CCCO3)CC2)cc1 (centres undefined) | . | . | . | . | / | /
COc1ccc(C(=O)NCc2nc(C)c(C)s2)cc1OC1CCN(C(C)C)CC1 | . | . | -13 | . | 3.8% | .
Cc1cccc(-c2nnc3n2N=C(c2ccccc2)CS3)c1 | . | . | . | . | / | /
COc1ccccc1C(CCN(Cc1cccs1)C(C)=O)c1ccco1 (centres undefined) | . | . | . | . | / | /
Cc1ccc(N(CC(=O)NC2CCCC2)C(=O)CNC(=O)c2cccs2)c(C)c1 | . | . | . | . | / | /
COc1ccc(NC(=O)CN2CCN(C(=S)NC3CCCC3)CC2)cc1 | . | . | -6.3 | . | . | .
COc1ccc(OC)c(S(=O)(=O)N2CCC(C(=O)N3CCc4ccccc4C3)CC2)c1 | . | . | . | . | . | .
CCCCc1cc(=O)oc2cc(C)cc(OC(C)C(=O)NCc3cccnc3)c12 (centres undefined) | . | . | . | . | / | /
CC(C)(C)N/N=C/c1cc(Cl)cc([N+](=O)[O-])c1O | . | . | -5.8 | . | 59% | .
O=C(Nc1ncc([N+](=O)[O-])s1)c1ccc2c(c1)OCO2 | . | . | . | . | / | /
CCc1ccc2oc(C(=O)NCC(c3ccc(OC)cc3)N3CCCCC3)c(C)c2c1 (centres undefined) | . | . | -6.04 | . | 61.2% | .
Cc1ccc(-c2csc(NC(=O)c3ccc(F)cc3)c2C(=O)O)cc1 | . | . | -6.4 | . | 53% | .
c1ccc2[nH]c(CSc3nc4ccccc4s3)nc2c1 | . | . | -6 | . | . | .
CC1CCN(S(=O)(=O)c2ccc3c(c2)N(CC(=O)NCCN2C(C)CCCC2C)C(=O)CS3)CC1 (centres undefined) | . | . | -10 | . | 17% | .
CCC(C(=O)NCCCN1CC(C)CC(C)C1)n1nc(C)c2sc3ccccc3c2c1=O (centres undefined) | . | . | -8.8 | . | 16% | .
N#C/C(=C\c1ccc(O)c(Br)c1)C(=O)NCc1ccccc1 | . | . | -6.4 | . | 64% | .
CCCCCCCCCCC[N+](C)(C)CC/C=C1/c2ccccc2Sc2ccc(Cl)cc21 | . | . | . | . | / | /
CC1=NN(c2ccccc2)C(=O)/C1=C/c1ccc(-c2ccc(C)c(C(=O)O)c2)o1 | . | . | -6.17 | . | 42.1% | .
C=CCNC(=S)NNC(=O)c1ccccc1OCC | . | . | . | . | / | /
Cc1cc(C)c(NC(=O)COC(=O)c2cccc3c2C(=O)c2ccccc2C3=O)c(C)c1 | . | . | -5.1 | . | . | .
COC(=O)CN1C(=O)COc2ccc(S(=O)(=O)NCc3ccc(Cl)cc3)cc21 | . | . | -6.1 | . | . | .
Cc1c(C)n2c(SCC(=O)N3CCCCC3)nnc2[nH]c1=O | . | . | . | . | / | /
CCCOc1ccc(C(CC(=O)O)NC(=O)CC(c2ccccc2)c2ccccc2)cc1 (centres undefined) | . | . | -6.77 | . | 24.3% | .
SMILES | CHT PAM | T cell modulator | CHT inh | VLA-4 inh | CHT inh conf | HEK293 CHT ctr
Cc1ccc(OCC(O)Cn2c(=N)n(Cc3ccccc3)c3ccccc32)cc1 (centres undefined) | . | . | -8.96 | . | 51.4% | .
Cc1cc(OCC(=O)N[C@@H](CSCc2ccccc2)C(=O)O)c2c(C)c(C)c(=O)oc2c1 | . | . | . | . | / | /
CCOC(=O)N1CCC(NC(=O)CSCc2cnn(-c3ccccc3)c2-n2cccc2)CC1 | . | . | -7.3 | . | . | .
CCc1ccc(N2CC(C(=O)Nc3ccc4c(c3)OCCO4)CC2=O)cc1 (centres undefined) | . | . | . | . | / | /
Cc1ccccc1NC(=O)CC(O)(C(F)(F)F)C(F)(F)F | . | . | . | . | / | /
COc1cccc(NC(=O)CN2CCN(c3ccccc3F)CC2)c1 | . | . | -5.93 | . | . | .
Cc1cc(C)n(CCNC(=O)CC2C(=O)NCCN2Cc2ccccc2C(F)(F)F)n1 (centres undefined) | . | . | -6.4 | . | . | .
Cc1cccc(OCC(O)Cn2c(=N)n(Cc3ccccc3)c3ccccc32)c1 (centres undefined) | . | . | -11.8 | . | 57.1% | .
CCCn1c(=O)c2ccccc2n2c(SCCOc3ccccc3)nnc12 | . | . | -6.2 | . | . | .
Cn1nc(C(F)(F)F)c(-c2ccccc2)c1NC(=O)c1ccco1 | . | . | -5.65 | . | 35.8% | .
O=C(NCCS(=O)(=O)N1CCCCCC1)c1ccc(F)cc1 | . | . | . | . | / | /
CN1CCN(S(=O)(=O)c2ccc(NC(=O)Nc3cccc(Cl)c3)cc2)CC1 | . | . | -8.11 | . | 28.6% | .
CNC(=O)CSCc1cnn(-c2ccccc2)c1-n1cccc1 | . | . | . | . | / | /
CN(C)CCCN(C(=O)c1ccc(S(=O)(=O)N2CCCCCC2)cc1)c1nc2c(F)cc(F)cc2s1 | . | . | . | . | / | /
Cc1ccc(OCC(=O)NC(=S)Nc2ccccn2)c(Br)c1 | . | . | . | . | / | /
Cn1c(-c2ccccc2O)cc2ccccc21 | . | . | -8.1 | . | 51% | .
Cc1cccc(C)c1NC(=O)Cn1nc(-c2ccc(Cl)s2)ccc1=O | . | . | . | . | / | /
Cc1ccccc1CCN(C(=O)c1csnn1)C(C(=O)NC1CCCC1)c1ccncc1 (centres undefined) | . | . | . | . | / | /
Cc1nc2ccccc2c(=O)n1/N=C/c1ccc(O)cc1O | . | . | . | . | / | /
COc1ccc(CCNC(=O)C(C)c2ccc([N+](=O)[O-])cc2)cc1 (centres undefined) | . | . | -5.46 | . | . | .
O=C(O)c1ccccc1C(=O)N1CCN(c2cccc(Cl)c2)CC1 | . | . | . | . | / | /
Cc1ccc(Oc2ncnc(N)c2[N+](=O)[O-])cc1C | . | . | . | . | / | /
CCc1cccc(CC)c1NC(=O)c1cccc(NC(=O)c2ccccc2)c1 | . | . | -5.6 | . | 65% | .

Assay outcomes deposited in PubChem by several laboratories.
